Bioassay records: PubChem BioAssay, SRMLSC
BB579 growth dn: growth inhibitors of yeast BB579 in restrictive medium, primary screen, yeast lifespan-shortening project, S. cerevisiae; 140,000 tested, 0.51% active; AID 804, 2007; inhibition, % at 10 µM; OD615, 48 h;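 active = inhibition above a set limit, 3 SD over the mean compound inhibition, cut at about 44% in these data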
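Test system: DeaD yeast strain BB579 / Buffer or medium: restrictive glucose-based CSMM-D medium / Doses: single 10 µM dose / Schedule: 4 h cell preincubation, 48 h compound exposure, 30 °C humidified / Technique: culture absorbance at 615 nm / Controls: amphotericin B positive control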
RAM inhibit: inhibitors of the yeast RAM network, primary screen, dse1pr::URA3 reporter, 5-FOA selection; inhibition, % at 50 µM; 190,000 tested, 1.8% active; AID 868, 2007; S. cerevisiae dse1pr::URA3 reporter, 5-FOA growth OD615, 2 d; analog-sensitive cbk1-as2 kinase mutant strain;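 active = inhibition above a set limit, 3 SD over mean compound inhibition, cut at about 8.4% in these data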;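 note: inhibition rescues growth on 5-FOA so higher OD means more RAM inhibition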
Yeast life ext: compounds extending yeast replicative lifespan, primary screen, S. cerevisiae, OD615. 130,000 tested, 0.68% active. inhibition of the nicotinamide effect, % at 10 µM. S. cerevisiae growth with nicotinamide; deaD strain in restrictive glucose medium;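 active = inhibition above a set limit, placed 3 SD over the median of all compounds, cut at about 26% in these data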
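Assay system: engineered S. cerevisiae DeaD replicative-lifespan strain, galactose-grown log-phase cells; medium: restrictive CSMM-D dextrose medium; also added: nicotinamide, 1.5 mM, co-present with compound; schedule: 48 h compound exposure at 30 °C, humidified; detection: absorbance at 615 nm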
Hits are given with their value; i = inactive; nt = no result shown. Hits are enriched below; roughly 2.6% of the tested compounds scored in any of these assays.

SMILES	BB579 growth dn	RAM inhibit	Yeast life ext
Cc1cc(C(=O)COC(=O)c2ccc3c(c2)OCO3)c(C)n1Cc1cccs1	i	i	i
CCN1C(=O)/C(=C/c2cccs2)S/C1=N\S(=O)(=O)c1ccc(C)cc1	i	i	i
Cc1ccc(Sc2nnc(-c3ccccc3)cc2C#N)cc1	i	i	i
O=S(=O)(/N=C(\Sc1ccc(Cl)cc1)c1ccccc1)c1ccccc1	88.2	i	i
O=C(COc1ccc(F)cc1)NN1C(=O)CSC1=S	nt	i	nt
N=c1sccn1CC(=O)Nc1cccc(S(=O)(=O)N2CCCCCC2)c1	nt	i	nt
CCC12CN3CC(CC)(CN(C1)C3c1c(O)ccc3ccccc13)C2=O (stereo not drawn)	i	i	26.1
O=C(OCc1cccc2ccccc12)C1CC(=O)N(c2ccccc2)C1 (stereo not drawn)	i	11.0	i
Cc1nnc(SCc2ccccc2)nc1/C=C/NOCc1ccc(Cl)cc1Cl	i	8.5	i
COC(=O)/C=C1\SC(=NC(=O)c2cccc(Cl)c2)NC1=O	i	i	i
Cn1c(Cl)c(/C=N/OC(=O)C2CC2)c2ccccc21	nt	i	nt
Cc1nc(-c2ccccc2)sc1C(=O)/C=C/c1ccc(Cl)cc1	i	i	i
CCN(CCC(=O)Nc1cc([N+](=O)[O-])ccc1OC)Cc1ccccc1	i	i	i
COc1cc2c(cc1OC)C1C(C(=O)Nc3ccccc3N3CCN(C)CC3)c3ccccc3C(=O)N1CC2 (stereo not drawn)	nt	i	nt
CCOC(=O)c1sc(=S)n(-c2cc(F)ccc2F)c1N	45	i	i
COc1ccc(Nc2nc(-c3ccccc3)c(C(=O)Nc3cccnc3)s2)cc1	nt	i	nt
CCN(CC)C1CCN(C(=O)c2cc(COc3ccc(F)cc3Cl)on2)C1 (stereo not drawn)	nt	i	nt
CCOc1ccc(-n2cc(C(=O)Nc3cccc(Cl)c3)c3cc(OC)c(OC)cc3c2=O)cc1	i	8.9	i
O=C(Nc1ccccc1N1CCOCC1)c1ccccc1NS(=O)(=O)c1ccc(F)cc1	i	i	i
COCCn1c(C)cc(C(=O)COC(=O)c2ccccc2Br)c1C	nt	i	nt
Cn1/c(=N/N=C/c2ccc(N3CCOCC3)cc2)sc2ccccc21	nt	i	nt
c1ccc(-n2c(-c3ccco3)nnc2-c2ccco2)cc1	47.5	i	i
N#C/C(=C\c1ccco1)c1nc2ccccc2s1	i	i	i
O=c1c2ccccc2nc(SCc2ccccc2Cl)n1Cc1ccccc1	i	8.9	i
CC(=O)CC(=O)Nc1ncccn1	nt	i	nt
SMILES	BB579 growth dn	RAM inhibit	Yeast life ext
CCCOC(=O)Nc1sc2c(c1C(N)=O)CCCC2	nt	i	nt
CC(C)(C)c1ccccc1NC(=S)NC1CCCCC1	nt	i	nt
Cc1ccc(-c2n[nH]c(=S)n2/N=C/c2ccncc2)cc1	nt	i	nt
Cc1ccc(Cn2c(C(=O)NCCCN3CCOCC3)cc3sccc32)cc1	i	i	i
CCOc1ccc(/C=C/C(=O)NCCc2ccc(OC)c(OC)c2)cc1	i	i	i
NS(=O)(=O)c1ccc(N/N=C/c2ccccc2C(=O)O)c([N+](=O)[O-])c1	nt	i	nt
Cc1cc(C)cc(NC(=O)CSc2nnc(-c3ccccc3Br)o2)c1	i	10.8	i
CC1(C)CC(=O)C(C=NCC2CCN(C(=S)Nc3cccc(Cl)c3)CC2)=C(O)C1	nt	i	nt
COc1ccc(C(=O)NCC(=O)NCC(=O)OCC(=O)C(C)(C)C)cc1	i	i	i
CCOC(=O)C1=C(C)N=c2s/c(=C/c3ccco3)c(=O)n2C1c1cccc(OC)c1 (stereo not drawn)	i	9.5	i
CN(CC1CCOCC1)C(=O)CC1C(=O)NCCN1Cc1ccc(-c2ccccc2)cc1 (stereo not drawn)	nt	i	nt
Nc1ccn(Cc2ccc(F)cc2)n1	nt	i	nt
O=C(CSc1ccc(-c2ccccn2)nn1)NCc1ccc(F)cc1	nt	i	nt
COc1ccc(N(C)C(=S)Nc2ccc3nc(C)c(C)nc3c2)cc1	i	i	43
CCOc1cccc(C(=O)NC(=S)Nc2ccc(N3CCCC3)cc2)c1	i	11	i
O=C(OCn1ncc(Br)c(Br)c1=O)c1ccc(F)cc1	91	i	i
CC(C(=O)Nc1ccccc1-c1ccccc1)N(C)Cc1nc2ccccc2c(=O)[nH]1 (stereo not drawn)	nt	i	nt
COc1cc(C)c(Cl)cc1S(=O)(=O)NC1CC(C)(C)NC(C)(C)C1	nt	i	nt
CCOC(=O)N1CCN(C(=O)c2ccc(OC(C)=O)cc2)CC1	nt	i	nt
CCOc1cc(OCC)cc(C(=O)NC(=S)Nc2cccc(C(F)(F)F)c2)c1	i	11	i
C=CCn1c(=O)c(C(=O)OCC)c(O)c2ccccc21	nt	i	nt
Cc1ccc(NC(=S)NNS(=O)(=O)c2ccc3ccccc3c2)cc1Cl	nt	i	nt
O=C(NCCNC(=O)c1cc(OCC(F)(F)F)ccc1OCC(F)(F)F)Nc1ccccc1	i	8.7	i
CCOC(=O)C1=C(C)NC(SCC(=O)OC)=C(C#N)C1c1ccc(C(=O)OC)cc1 (stereo not drawn)	i	10.8	i
CCOC(=O)C(C)(C)N(Cc1ccc(Cl)cc1)S(=O)(=O)c1ccc(Cl)c([N+](=O)[O-])c1	i	9.4	i
SMILES	BB579 growth dn	RAM inhibit	Yeast life ext
COc1ccc(-n2cnc3cc(C(=O)NCCN4CCOCC4)ccc32)cc1	nt	i	nt
CCc1ccc(OCCNC(=O)c2ccccc2SCc2ccccc2)cc1	i	8.8	i
CCOCCCNC(=O)c1ccccc1OC1CCN(S(C)(=O)=O)CC1	nt	i	nt
CCOC(=O)CSc1nc2cc(S(=O)(=O)Nc3ccccc3OC)ccc2o1	i	i	i
Clc1ccc2nnnc(-c3ccccc3)c2c1	46	i	i
CC1=C(/C=C/C(C)=N\NC(=O)c2ccncc2)C(C)(C)CCC1	nt	i	nt
N#CCCn1nc(-c2ccc(Br)cc2)cc1Nc1ccccc1NC(=O)C(F)(F)F	i	10.1	i
COc1ccc2c(c1)-c1nc(/N=C/c3ccc(O)cc3)sc1CC2	i	i	i
CCOC(=O)CSc1nc2ccccc2c(=O)n1CC(C)C	nt	i	nt
NC(=O)c1ccsc1NC(=O)CSc1nnc2ccccn12	nt	i	nt
CC[n+]1c(/C=C2\C=C(C)CC(C)C2)sc2ccccc21 (stereo not drawn)	i	i	26.8
COc1ccccc1OCCN1CSC(=S)N(C)C1	53	i	i
CN1CCN(CC(=O)Nc2ccc([N+](=O)[O-])cc2Br)CC1	nt	i	nt
CCn1c(CCCOc2ccc(Cl)cc2Cl)nnc1SCC(=O)Nc1cc(F)ccc1C	i	i	i
CC(C)CN(C)C(=O)CC1C(=O)NCCN1C (stereo not drawn)	nt	i	nt
CSc1cccc(NC(=O)CCCOc2ccccc2)c1	i	i	i
COc1cccc2c1OCC/C2=N\NC(=O)C(C)Oc1ccc([N+](=O)[O-])cc1 (stereo not drawn)	nt	i	nt
Cc1nc2ccccc2c(=O)n1NC(=O)Cc1ccc([N+](=O)[O-])cc1	nt	i	nt
CCOC(=O)c1c(C)oc2c1c(C(c1ccccc1)N1CCOCC1)c(O)c1ccccc12 (stereo not drawn)	i	i	i
